For orientation: IC50 means the point on the concentration scale where inhibition reaches its midpoint.

Inconclusive results are not listed. Calls of active or inactive are those of the source.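 The calls were made as follows: active = inhibition of 30% or more at any tested concentration; inactive = the rest, inconclusive results apart.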

This assay has as its target M1-family alanyl aminopeptidase (Plasmodium falciparum 3D7). Nature of the assay: PfM1AAP enzyme inhibition, dose response, selectivity assay for PfM18AAP inhibitor project, biochemical, QFRET, H-Leu-NHMec substrate, set 2 (AID 602219). Conditions: recombinant PfM1AAP, H-Leu-NHMec fluorogenic cleavage; for inhibition: at 100 µM (top of the series). In a few lines: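 Technique: fluorescence, Ex 370 nm / Em 460 nm. Assay system: purified recombinant Plasmodium falciparum M1 alanyl aminopeptidase (rPfM1AAP). Amount: enzyme at 5 µg/mL final. Replication: triplicate. Times: enzyme reaction 90 min at room temperature. Buffer or medium: Tris-HCl pH 7.5, CoCl2, 2% DMSO. Benchmarks: full-reaction wells versus no-enzyme background wells for normalization.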

For the compound `Oc1ccc(CCNc2ccnc3ccccc23)cc1O`, the IC50 was 46.4 µM.

With `CN1CCN(CCc2ccc(O)c(O)c2)CC1`, the inhibition result was “inactive”.

As for `Oc1ccc(-c2csc(Nc3ncccn3)n2)cc1O`, the concentration for half-maximal inhibition (IC50) is 25.9 µM.

For `CN1CCN(CCCc2ccc(O)c(O)c2)CC1`, the inhibition entry was “inactive”.

Turning to `CN1CCN(c2nc(-c3ccc(O)c(O)c3)cs2)CC1`, the IC50 is 70.1 µM.

Regarding `COc1ccc(CCNC(c2ccccc2)c2ccccc2)cc1OC`, the inhibition result was “inactive”.

For the compound `COc1ccc(CCCN2CCN(C)CC2)cc1OC`, the inhibition result is “inactive”.

As for `Oc1ccc(-c2csc(NC3CCCC3)n2)cc1O`, the half-maximal inhibitory concentration (IC50) is 63 µM.

In the case of `Oc1ccc(CCNc2c3ccccc3nc3ccccc23)cc1O`, the IC50 is 29.8 µM.

Values taken from PubChem BioAssay AID602219 (Southern Research Specialized Biocontainment Screening …, 2012).
